Data published in paper PMC10883021 (ACS Omega, 2024).
Like-named read-outs stand apart in the source and are kept apart here.

What was measured:
[1] = system: MDA-MB-231 breast cancer cell line; test: MTT cell viability assay, MDA-MB-231 breast cancer cells; format: cell-based, human; conditions: read-out: IC50 on MDA-MB-231
Method in brief: (§1)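 Cells grown in DMEM with 10% FBS, 100 units/ml penicillin/streptomycin and 2 mM L-glutamine at 37 °C, 5% CO₂. 5 × 10³ cells/well were seeded and attached overnight, then given test compound at 0–200 μM for 48 h. MTT was added for 4 h at 37 °C and absorbance read at 570 nm. Viability was taken relative to untreated control cells. Mean ± SD from at least three independent experiments.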

[2] = system: HaCaT human keratinocyte cell line; test: MTT cell viability assay, HaCaT control cells; format: cell-based; conditions: read-out: IC50 on HaCaT (human fibroblasts in text), 48 h
Method in brief: as §1

[3] = system: T47D breast cancer cell line; test: MTT cell viability assay, T47D breast cancer cells; format: cell-based, human; conditions: read-out: IC50 on T47D, 48 h
Method in brief: as §1

[4] = system: MDA-MB-231 breast cancer cells; conditions: 0–100 μM; cited from earlier work
[5] = system: MCF-7 breast cancer cells; conditions: 0–100 μM; cited from earlier work

Row | Compound | IC50 ([1]; MTT, 48 h, 0–200 μM) [µM] | IC50 ([2]; MTT, 0–200 μM) [µM] | IC50 ([3]; MTT, 0–200 μM) [µM] | IC50 ([1]; Homo sapiens, MDA-MB-231, 48 h) [µM] | IC50 ([2]; Homo sapiens, HaCaT) [µM] | cytotoxic effect on MDA-MB-231 [4] | IC50 ([3]; Homo sapiens, T47D) [µM] | cytotoxic effect on MCF-7 [5]
1 | coelonin [Compound 10] | 63.8 ± 10.3 | 114 ± 7.65 | 44.4 ± 2.7 | – | – | – | – | –
2 | O=Cc1ccc(O)c(O)c1 [Compound 11, 3,4-dihydroxybenzaldehyde] | – | – | – | 67.2 ± 5.72 | 115 ± 7.69 | did not show an anticancer effect | 67.7 ± 5.9 | did not show an anticancer effect
3 | COc1cc([C@@H]2c3cc4c(cc3[C@@H](O[C@@H]3O[C@@H]5CO[C@@H](C)O[C@H]5[C@H](O)[C@H]3O)[C@H]3COC(=O)[C@H]23)OCO4)cc(OC)c1O [etoposide, reference compound] | – | – | – | – | 4.86 ± 0.35 | – | – | –
